The subject of series [1] is Human immunodeficiency virus 1. The experiment in a line: Antiviral activity against HIV1 3B in human HOG.R5 cells by GFP-based reporter gene assay. Type of series: functional, organism-based. As to conditions: Human immunodeficiency virus 1, 3B. The method, boiled down: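 HOG.R5 GFP reporter cells in microtiter wells infected with HIV-1 IIIB (2.5 ng/mL p24) in presence of test material; GFP fluorescence read after 4 days to quantify infectivity; IC50 derived.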
(In general: In a reporter assay the amount or activity of a reporter protein is the signal.)

The nature of series [2]: Cytotoxicity against GFP reporter gene expressing human HOG.R5 cells up to 20 ug/mL. In kind it is cell-based. The method, boiled down:
(§1)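 Run in parallel with the anti-HIV assay: HOG.R5 GFP reporter cultures given identical concentrations of test material but no virus; cell viability monitored after 4 days by combined microscopic and fluorometric measurement; CC50 derived.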

Series [3] is described as follows: Cytotoxicity against GFP reporter gene expressing human HOG.R5 cells at 10 ug/mL. Type of series: cell-based. The note with it: in the assay text read “20 ug/mL” for “10 ug/mL”. The method, boiled down: as §1
A short description of series [4]: Cytotoxicity against GFP reporter gene expressing human HOG.R5 cells. In kind it is cell-based. Summed up:
as §1

One may read the IC50 as the concentration needed to halve the response being measured. The low end stands for greater potency, the high end for weaker potency. The CC50 is the concentration at which the toxic effect on the cells reaches its halfway point. A low value points to harm at low concentration.

Consider `C=C1CC[C@@H](O)[C@]2(C)CC[C@H](C(C)C)[C@@H](O)[C@H]12`, for which the IC50 in series [1] came out at 73.1 µM. In addition, the Activity entry in series [2] and in series [3] was “Non-toxic” in each case.

Take `CC(=O)CC/C(=C/C1=C(C)CCC1=O)C(C)C` [LITSEACHROMOLAEVANE B]: in series [1], half-maximal inhibition (IC50) was put at 120 µM. Also, the Activity result in series [2] and in series [3] was “Non-toxic” throughout.

`C=C1CC[C@H](C(C)(C)O)/C=C/[C@@H](C)CCC1=O` [LITSEAGERMACRANE]: 27.5 µM corresponded to half-maximal inhibition in series [1] (IC50). This compound registered a CC50 in series [4] of 63.4 µM.
